Laboratory results taken from ChEMBL document CHEMBL4382237, “Design, Synthesis, and Biological Evaluation of 2-Nitroimidazopyrazin-one/-es with Antitubercular and Antiparasitic Activity” (J Med Chem, 2018).
Converted amounts (≈) assume the structure as drawn.

Key:
Cryptococcus neoformans = assay: Antifungal activity against Cryptococcus neoformans H99 ATCC […] broth microdilution assay; assay type: functional; details: var. grubii H99 ATCC 208821
How it was run: (§1)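 Broth microdilution run essentially per an earlier report. MIC taken as the lowest concentration with no visible growth. Replicates typically agreed within one 2-fold dilution. The median MIC is reported, with a range where the median fell between two tested concentrations.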

Staphylococcus aureus = assay: Antibacterial activity against methicillin-resistant Staphylococcus aureus ATCC […] by broth microdilution assay; assay type: functional
Klebsiella pneumoniae = assay: Antibacterial activity against Klebsiella pneumoniae 700603 by broth microdilution assay; assay type: functional; how it was run: as §1
Pseudomonas aeruginosa = assay: Antibacterial activity against Pseudomonas aeruginosa ATCC 27853 by broth microdilution assay; assay type: functional; how it was run: as §1
Candida albicans = assay: Antifungal activity against Candida albicans ATCC 90028 by broth microdilution assay; assay type: functional; how it was run: as §1
Giardia intestinalis = assay: Antiparasitic activity against Giardia lamblia WB trophozoites after 24 to 48 hrs by CellTiter-Glo luminescent cell viability assay; details: Giardia duodenalis
Escherichia coli = assay: Antibacterial activity against Escherichia coli ATCC 25922 by broth microdilution assay; assay type: functional; how it was run: as §1
Acinetobacter baumannii = assay: Antibacterial activity against Acinetobacter baumannii ATCC 19606 by broth microdilution assay; assay type: functional; details: ATCC 19606 = CIP 70.34 = JCM 6841; how it was run: as §1
Entamoeba histolytica = assay: Antiparasitic activity against Entamoeba histolytica HM-1:IMSS trophozoites after 24 to 48 hrs by CellTiter-Glo luminescent cell viability assay; assay type: functional, organism-based
How it was run: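 Axenic trophozoites were kept in TYI-S-33 with penicillin (100 U/mL) and streptomycin (100 µg/mL) and harvested in log phase. 5000 parasites per well were exposed to a final 8-point two-fold series of 0.39–50 µM, from 10 mM DMSO stocks. Plates were incubated 24–48 h at 37 °C under anaerobic conditions. ATP luminescence viability was read in triplicate. Percent inhibition is given at the highest concentration tested.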

[1] = test system: Mycobacterium tuberculosis; assay: Antibacterial activity against non-replicating Mycobacterium tuberculosis H37Rv after 5 days under hypoxic condition by resazurin dye-based fluorescence assay; assay type: functional; details: 120 h
How it was run: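 Same H37Rv inoculum (OD600 0.001, ~2 x 10^4 CFU/mL) in 7H9S with serially diluted compound. Plates held 5 days at 0.1% oxygen, then resazurin plus Tween-80 added.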

[2] = test system: Mycobacterium tuberculosis; assay: Antibacterial activity against Mycobacterium tuberculosis H37Rv after 5 days under normoxic condition by resazurin dye-based fluorescence assay; assay type: functional, organism-based
How it was run: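 H37Rv grown in 7H9/ADC/glycerol/Tyloxapol to mid-exponential phase, diluted to OD600 0.001 (~2 x 10^4 CFU/mL) in 7H9S with serially diluted compound. Incubated 5 days at 37 °C, then resazurin and Tween-80 added. Fluorescence (ex 530/em 590 nm) read after 24 h, normalised to no-drug and no-bacteria wells.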

[3] = test system: Trypanosoma brucei brucei; assay: Antiparasitic activity against bloodstream form of Trypanosoma brucei brucei strain 427 after 48 hrs by resazurin dye-based assay; assay type: functional, organism-based; details: strain 427, 48 h
Clostridioides difficile = assay: Antibacterial activity against Clostridium difficile 630 ATCC BAA-1382 by broth microdilution assay; assay type: functional; how it was run: as §1
HEK293 = assay: Cytotoxicity against HEK293 cells after 24 hrs by resazurin dye-based fluorescence assay; assay type: cell-based; details: human, hek293, 24 h
How it was run: (§2)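 HEK293 (3000/well) and HepG2 (5000/well) were grown 24 h in DMEM with 10% FBS at 37 °C, 5% CO2. Cells were then exposed 24 h to a dilution series up to 100 µM (0.5% DMSO). 5 µM resazurin was added for 2 h, read at ex 560/em 590. 1% Triton X-100 served as lysis control. CC50 was derived from the curves.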

HepG2 = assay: Cytotoxicity against human HepG2 cells after 24 hrs by resazurin dye-based fluorescence assay; assay type: cell-based; details: hepg2, 24 h; how it was run: as §2

SMILES	MIC (Cryptococcus neoformans)	MIC (Staphylococcus aureus)	MIC (Klebsiella pneumoniae)	MIC (Pseudomonas aeruginosa)	MIC (Candida albicans)	IC50 (Giardia intestinalis)	IC50 (Giardia intestinalis; read-out: pIC50 (converted))	MIC (Escherichia coli)	MIC (Acinetobacter baumannii)	IC50 (Entamoeba histolytica; read-out: IC50)	IC50 (Entamoeba histolytica; read-out: pIC50 (converted))	MIC [1]	MIC [2]	IC50 ([3]; read-out: IC50)	IC50 ([3]; read-out: pIC50 (converted))	MIC (Clostridioides difficile)	CC50 (HEK293)	CC50 (HepG2)
O=c1c2nc([N+](=O)[O-])cn2ccn1CCO	> 32 µg/mL	> 32 µg/mL	> 32 µg/mL	> 32 µg/mL	> 32 µg/mL	> 50 µM	> 50.1 µM	> 32 µg/mL	> 32 µg/mL									
Cc1c(C)n2cc([N+](=O)[O-])nc2c(=O)n1Cc1ccccc1OC(F)(F)F						5.3 µM	5.01 µM			18 µM	20 µM	> 32 µg/mL	>32 µg/mL	0.78 µM	0.794 µM			
Cc1nc(OCc2ccccc2OC(F)(F)F)c2nc([N+](=O)[O-])cn2c1C						> 50 µM	> 50.1 µM			> 50 µM	> 50.1 µM	> 32 µg/mL	>32 µg/mL	1.9 µM	2 µM			
Cc1cn2cc([N+](=O)[O-])nc2c(OCc2ccccc2OC(F)(F)F)n1						5.7 µM	6.31 µM			> 50 µM	> 50.1 µM	> 32 µg/mL	>32 µg/mL	1.2 µM	1.26 µM			
CC(=O)OCCn1ccn2cc([N+](=O)[O-])nc2c1=O	> 32 µg/mL	> 32 µg/mL	> 32 µg/mL	> 32 µg/mL	> 32 µg/mL			> 32 µg/mL	> 32 µg/mL									
Cc1cn2cc([N+](=O)[O-])nc2c(=O)n1CCO						> 50 µM	> 50.1 µM			> 50 µM	> 50.1 µM	> 32 µg/mL		4.6 µM	5.01 µM			
Cc1ccc(Cn2c(C)cn3cc([N+](=O)[O-])nc3c2=O)cc1						4.4 µM	3.98 µM			10 µM	10 µM	> 32 µg/mL	>32 µg/mL	0.56 µM	0.501 µM			
NC(=O)c1nc([N+](=O)[O-])cn1Cc1ccccc1						4.1 to 50 µM				> 25 µM		> 32 µg/mL				> 64 µg/mL		
CNC(=O)c1nc([N+](=O)[O-])cn1Cc1ccc(OC(F)(F)F)cc1						2.7 to 7.5 µM				10 to 45 µM		> 32 µg/mL				16 to 64 µg/mL (≈ 46.5 to 186 µM)		
O=C(NCc1ccccc1)c1nc([N+](=O)[O-])c[nH]1						0.2 to 0.5 µM				2.2 to 4.5 µM		> 32 µg/mL				4 to 16 µg/mL (≈ 16.2 to […] µM)		
CN(C)C(=O)c1nc([N+](=O)[O-])cn1Cc1ccc(OC(F)(F)F)cc1						2.7 to 7.5 µM				10 to 45 µM		> 32 µg/mL				16 to 64 µg/mL (≈ 44.7 to 179 µM)		
Cc1c(C)n2cc([N+](=O)[O-])nc2c(=O)n1Cc1cccc(OC(F)(F)F)c1						1.7 µM	1.58 µM			15 µM	15.8 µM	16 to 32 µg/mL (≈ 41.9 to 83.7 µM)	1 µg/mL (≈ 2.62 µM)	0.4 µM	0.398 µM		50.6 to 74.5 µM	26 to 80 µM
Cc1ncc([N+](=O)[O-])n1CCO [METRONIDAZOLE]						7.2 µM	7.94 µM			4.3 µM	3.98 µM	> 32 µg/mL		> 40 µM	> 39.8 µM	0.5 µg/mL (≈ 2.92 µM)		
NNC(=O)c1nc([N+](=O)[O-])cn1Cc1ccc(OC(F)(F)F)cc1						2.7 to 7.5 µM				10 to 45 µM		> 32 µg/mL				16 to 64 µg/mL (≈ 46.3 to 185 µM)		
O=c1c2nc([N+](=O)[O-])cn2ccn1C1CCCCC1	> 32 µg/mL	> 32 µg/mL	> 32 µg/mL	> 32 µg/mL	> 32 µg/mL	5.2 µM	5.01 µM	> 32 µg/mL	> 32 µg/mL			> 32 µg/mL	>32 µg/mL	1.4 µM	1.26 µM			
CC(=O)OCCOc1nc(-c2ccccc2)cn2cc([N+](=O)[O-])nc12						1.9 µM	2 µM			> 50 µM	> 50.1 µM	> 32 µg/mL		1.5 µM	1.58 µM			
Cc1cn2cc([N+](=O)[O-])nc2c(=O)n1Cc1cccc(OC(F)(F)F)c1						2.8 µM	2.51 µM			16 µM	15.8 µM	> 32 µg/mL	>32 µg/mL	1.1 µM	1.26 µM			
Cc1cn2cc([N+](=O)[O-])nc2c(=O)n1Cc1ccccc1OC(F)(F)F						3.3 µM	3.16 µM			9.1 µM	10 µM	> 32 µg/mL	>32 µg/mL	2.1 µM	2 µM			
